Screening data deposited in PubChem BioAssay by The Scripps Research Institute Molecular Screening Center.
HTR2A ag = mouse Htr2a agonists via beta-arrestin recruitment, primary screen, cell-based, luminescence | CHO-K1 mHTR2A beta-arrestin complementation; percent of 30 µM serotonin response | AID 624169, 2012 | activation, % at 7.6 µM | 360,000 compounds, 0.66% hits | 5-hydroxytryptamine receptor 2A (Mus musculus), P35363;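 active = activation above a run cutoff, the mean activation of all tested compounds plus 3 SD, cut at about 14% in these data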;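 note: 0% = plate median of compound wells and 100% = 30 µM serotonin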
FXN GAA850 act = FXN promoter activators, primary screen, cell-based, luciferase luminescence, HEK293 lucGAA850. HEK293 lucGAA850 FXN promoter luciferase reporter, 24 h; percent of 10 µM SAHA response. activation, % at 6 µM. 360,000 compounds, 0.56% hits. AID 540364, 2011;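 active = activation above the average of all compounds screened plus 3 SD, cutoff fixed separately per campaign, cut at about 7.5% in these data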;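 note: 0% = DMSO wells and 100% = 10 µM SAHA wells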
AHR activator = AHR activators, primary screen, cell-based, luminescence, luciferase reporter, human; Aryl hydrocarbon receptor (Homo sapiens), P35869; AHR-responsive luciferase reporter cells; activation, % at 5 µM; 320,000 compounds, 2.5% hits; AID 2796, 2010; in the data active = activation above about 47%;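 note: 0% = vehicle wells and 100% = reference agonist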
MC4R ag barr = MC4R agonists recruiting beta-arrestin, primary screen, cell-based, luminescence, agonist arm of biased-ligand search | Melanocortin receptor 4 (Homo sapiens), P32245 | U2OS MC4R beta-arrestin complementation; percent of melanotan II response, DMSO zero | activation, % at 8.9 µM | 360,000 compounds, 0.98% hits;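 active = activation above a per-plate cutoff, the mean activation of sample wells on that plate plus 3 SD, cut at about 8% in these data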
Target sequence (P32245 whole entry, looked up): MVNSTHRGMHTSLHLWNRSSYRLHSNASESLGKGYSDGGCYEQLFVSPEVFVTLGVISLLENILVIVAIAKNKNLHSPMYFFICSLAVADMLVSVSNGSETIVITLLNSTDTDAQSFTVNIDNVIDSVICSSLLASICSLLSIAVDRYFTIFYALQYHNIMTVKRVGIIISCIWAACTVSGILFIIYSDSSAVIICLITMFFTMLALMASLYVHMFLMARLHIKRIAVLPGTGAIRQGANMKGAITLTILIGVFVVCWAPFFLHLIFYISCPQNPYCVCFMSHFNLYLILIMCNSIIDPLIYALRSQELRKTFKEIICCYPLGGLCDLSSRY
MC4R antag cAMP = MC4R antagonists of cAMP signaling, primary screen, cell-based, TR-FRET, antagonist arm of biased-ligand search; AID 540295, 2011; inhibition, % at 6.5 µM; 360,000 compounds, 0.48% hits; MC4R-expressing cells, MTII-stimulated cAMP, LANCE TR-FRET;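 active = inhibition above its plate's cutoff, the mean of tested wells on that plate plus 3 SD, cut at about 29% in these data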;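 note: 0% = Melanotan II alone and 100% = Melanotan II plus saturating MCL0020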
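Material: human MC4R-expressing U2OS cells. Probe or stimulus: Melanotan II challenge. Dosing: 6.5 µM single dose. Times: 30-min compound, 1-h challenge, 1-h detection, room temperature. Technique: TR-FRET with Eu-cAMP and labeled anti-cAMP, 671 nm. Replication: singlicate.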
Active calls of the source: *; nt = not tested or not shown. Shown are actives, neighbours in structure and some others; about 4.7% of the full set was active somewhere.

SMILES | HTR2A ag | FXN GAA850 act | AHR activator | MC4R ag barr | MC4R antag cAMP
COc1ccc(NC(=O)Cn2nc(C(F)(F)F)c3c2CCCC3)cc1OC | -6.1 | -1.7 | 1.8 | -0.7 | 12.8
CCC(C)C(=O)Nc1nc(C)c(-c2csc(Nc3ccc(Cl)cc3)n2)s1 (centres undefined) | 1.0 | -1.5 | 50.9* | -0.9 | 16.2
O=C(NCCCn1ccnc1)c1cc2ccccc2o1 | 0.0 | 1.3 | 29.7 | -1.2 | -10.9
Oc1[nH]c2ccccc2c1N=Nc1ccccc1F | -0.2 | 7.0 | 53.6* | -0.4 | -4.4
CS(=O)(=O)c1nc(-c2ccccc2)cc(-c2ccccc2)c1C#N | 2.5 | 0.7 | 0.4 | -2.0 | 30.4*
CCOC(=O)c1c(C)[nH]c(C(=O)OCc2ccc(C)cc2)c1C | 2.9 | 1.9 | 48.6* | -0.2 | 15.8
COc1cc2c(cc1NC(=S)Nc1cccc(C)c1)oc1ccccc12 | -1.7 | 5.8 | 84.4* | 0.0 | 12.6
Cn1cnc(C(=O)N2CCc3ccccc3C2)c1C(=O)N1CCc2ccccc2C1 | -0.5 | 0.8 | 2.1 | 0.9 | 5.8
COC(=O)c1c(C(=O)OC)c2ccncn2c1Cl | 3.4 | 1.7 | 74.0* | 0.6 | -2.1
COc1cc(C)c(CN2CCC(Oc3ccc(C(=O)N4CCCC4)cc3)CC2)cc1C | -5.3 | -2.9 | -7.2 | 0.9 | 14.9
NCCCn1c(C(=O)c2cc(Cl)c(N)c(Cl)c2)c2ccccc2[n+]1[O-] | 2.0 | 1.3 | 72.3* | -0.9 | -10.9
CCOC(=O)c1c(Nc2ccccc2OCCOC)n[nH]c1C | -3.6 | 1.4 | 48.2* | -0.9 | -1.1
COc1cc(NC(=O)c2ccccc2F)ccc1NC(=O)c1cc2ccccc2o1 | -0.2 | 2.2 | nt | 8.8* | 0.9
COc1ccc2nc(/N=C/c3c(C)[nH]n(-c4ccc(C)cc4)c3=O)sc2c1 | 0.1 | 3.5 | 51.5* | -3.0 | -2.0
COc1cccc(NC(=O)Nc2nnc([C@H]3C[C@H](O)[C@@H](CO)O3)s2)c1 | 2.0 | 1.7 | nt | 0.0 | 8.6
COc1cc(NC(=O)c2ccc(Cl)cc2)c(OC)cc1NC(=O)CN1CCOCC1 | -2.3 | 1.0 | 47.8* | -2.4 | 9.9
CCN(CC)S(=O)(=O)c1ccc(OC)c(NC(=O)c2ccc([N+](=O)[O-])cc2)c1 | -3.7 | 1.3 | 3.1 | -1.3 | 7.4
O=C(CSc1nc2ccccc2o1)NCc1ccc2c(c1)OCO2 | -7.9 | 1.9 | 69.9* | 0.7 | 15.2
COc1ccccc1CN1CC(C(=O)NCc2cccc(C)n2)CCC1=O (centres undefined) | 2.7 | -1.0 | 0.5 | -3.8 | 23.3
O=C(O)c1cc(N/N=C/C=C/c2ccccc2[N+](=O)[O-])ccc1Cl | 5.7 | 6.3 | 30.1 | -2.3 | -8.6
O=c1c2ccccc2nnn1CSc1ccccc1 | 1.1 | 3.0 | 60.4* | -0.6 | 3.0
Cc1ccc(NC(=O)c2ccccc2O)cc1 | 4.0 | 1.6 | 19.5 | 1.0 | 8.6
Cc1nc2ccc(NC(=O)c3ccc([N+](=O)[O-])cc3)cc2s1 | 1.8 | 2.8 | -3.9 | -0.5 | 7.1
NC(=O)/C(=C/c1cccnc1)NC(=O)c1ccccc1 | 1.4 | -0.1 | 1.1 | -1.4 | -3.1
N#C/C(=C\c1ccc(OC(=O)c2ccc(Cl)s2)cc1)c1nc2ccccc2[nH]1 | -3.8 | 3.5 | 49.0* | -2.4 | -13.7
SMILES | HTR2A ag | FXN GAA850 act | AHR activator | MC4R ag barr | MC4R antag cAMP
Cc1ccccc1-c1nsc(SCC(=O)Nc2ccc3c(c2)OCO3)n1 | -0.4 | 3.4 | 13.8 | 4.5 | 18.6
Cc1cc(NC(=O)Nc2ccccc2F)ccc1Br | 1.4 | 5.3 | 21.8 | 8.7* | 3.0
CCCCN(C)CC(O)Cn1cc(/C=C/C(=O)c2ccc(C)cc2)c2ccccc21 (centres undefined) | -3.4 | 1.3 | 2.8 | 13.1* | -2.5
CC(C)(C)n1nnnc1C(c1ccccc1)N1CCN(c2ncccn2)CC1 (centres undefined) | 0.9 | nt | nt | nt | nt
COc1ccccc1C(=O)c1nc2ccccc2n1C | 4.7 | -1.0 | 62.5* | -0.6 | 7.2
CC(C)(C)c1nnc(NC(=O)COc2ccc3c(c2)OCO3)s1 | 3.4 | 4.7 | 60.2* | 0.3 | 5.2
Cc1cc2oc3ccc(NCCCN4CCOCC4)cc3c(=O)c2cc1C | -7.1 | 1.3 | 2.9 | 1.9 | -1.3
Cc1ccc(-c2nn3c(C)nnc3s2)cc1NC(=O)c1cccs1 | 0.7 | -1.6 | 28.8 | 0.0 | 15.8
Nc1nc(CCl)nc(Nc2ccc3ccccc3c2)n1 | 7.3 | -8.4 | nt | 14.9* | 14.3
CC(=O)Nc1cccc(-c2csc(C(O)c3ccccc3)n2)c1 (centres undefined) | -3.8 | 2.1 | nt | 0.0 | 3.8
Cn1c(Cn2c(=O)sc3ccccc32)nnc1SCC(=O)Nc1ccc2c(c1)OCO2 | 3.9 | -0.2 | 59.1* | -1.3 | 21.5
CC(C)(CO)NC(=O)c1ccc2c(c1)C(=O)c1ccccc1-2 | -1.2 | 5.1 | 6.3 | -1.8 | 4.2
CC(C)Oc1cc(F)ccc1-c1cc(C(=O)NCc2ccccn2)[nH]n1 | -5.5 | 2.9 | nt | -0.2 | -3.5
S=C(N/N=C/c1ccc(Cl)c(Cl)c1)Nc1ccccc1Cl | -0.9 | 3.6 | 41.4 | 9.3* | -6.5
O=C(N/N=C/c1cccc(Cl)c1Cl)Nc1ccccc1 | -0.1 | 3.2 | 11.9 | 0.4 | 1.2
C[C@@H]1CN([C@@H](C)CO)C(=O)c2cc(C#CC3CCCCC3)cnc2O[C@@H]1CN(C)S(=O)(=O)c1ccc(F)cc1 | -0.4 | 2.2 | nt | -0.3 | -5.3
COc1ccc(N(C)S(=O)(=O)c2cccc(C(=O)Nc3cccc(C(=O)NC4CC4)c3)c2)cc1 | 1.4 | -2.4 | 5.2 | -1.4 | 13.9
S=C1NCN(Cc2cccnc2)CN1 | -1.8 | -0.1 | -0.5 | 0.5 | 15.3
COc1ccc(Nc2cccc3ccccc23)cc1 | -4.9 | -1.1 | 77.1* | 2.2 | 7.7
COc1ccccc1/C=N/Nc1cc(C)nc(N2CCOCC2)n1 | 5.7 | 0.8 | 51.1* | -0.2 | 5.5
CC(=O)c1c(C)nc(-c2ccccc2)nc1N | 3.8 | 1.9 | 76.9* | -3.1 | -1.5
COc1cccc(/C=C/C(=O)OCC(=O)c2c[nH]c3ccccc23)c1 | 6.3 | -0.1 | 24.8 | -1.1 | 3.7
COc1cc(/C=C(\C#N)c2nc3ccccc3[nH]2)c([N+](=O)[O-])cc1OCc1ccccc1 | -2.9 | 1.9 | 87.9* | -3.9 | 6.6
CCOC(=O)c1c(C)[nH]c(C(=O)C(C)Cl)c1C (centres undefined) | 0.3 | -0.7 | 4.2 | -1.3 | -3.8
c1ccc(COc2cccc(-c3cc4nc(NCCN5CCOCC5)ccn4n3)c2)cc1 | -7.7 | -1.3 | nt | -0.4 | 2.8
